# ChEMBL document CHEMBL1141165, “Novel 8-substituted dipyridodiazepinone inhibitors with a broad-spectrum of activity against HIV-1 strains resistant to non-nucleoside reverse transcriptase inhibitors” (J Med Chem, 2005)
# What was measured:
# [1] = biological target: T1, Human immunodeficiency virus type 1 reverse transcriptase (Human immunodeficiency virus 1, UniProt Q72547); assay: Inhibitory activity of compound dissolved in DMSO was determined against HIV-1 wild type reverse transcriptase (1-2 nM) by using [3H]dGTP (71 nM) as substrate, 50 mM Tris/HCl buffer, pH 7.8, incubated for 1 h at 37 degrees C
# In short: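 Wild-type RT preincubated 15 min at room temperature with inhibitor. Final reaction: Tris/HCl 50 mM pH 7.8, NaCl 60 mM, MgCl2 2 mM, DTT 6 mM, GSH 2 mM, Chaps 0.02%, DMSO 3%, poly rC 179 nM, biotin-dG15 18 nM, dGTP 288 nM, 3H-dGTP 71 nM, enzyme 1–2 nM, inhibitor 10 μM–0.5 nM. Run 1 h at 37 °C, EDTA-quenched, read with streptavidin SPA beads.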
# [2] = biological target: T2, Human immunodeficiency virus type 1 reverse transcriptase (Human immunodeficiency virus 1, UniProt Q72547, K103N/Y181C); assay: Inhibitory activity of compound dissolved in DMSO was determined against HIV-1 (K103N/Y181C) mutant reverse transcriptase (1-2 nM) by using [3H]-dGTP (71 nM) as substrate, 50 mM Tris/HCl buffer, pH 7.8, incubated for 1 hr at 37 degrees C
# In short: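 RT at ≈3 nM preincubated 15 min at room temperature with inhibitor, then substrate added. Final mix: 50 mM Tris/HCl pH 7.8, 60 mM NaCl, 2 mM MgCl2, 6 mM DTT, 2 mM GSH, 0.02% Chaps, 3% DMSO, 179 nM poly rC, 18 nM biotin-dG15, 288 nM dGTP, 71 nM 3H-dGTP, 1–2 nM enzyme, inhibitor 10 μM–0.5 nM. Reaction 1 h at 37 °C, quenched with EDTA plus streptavidin SPA beads, CsCl added, scintillation counted.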
# C8166 [3] = assay: Inhibition of HIV replication in T-lymphocyte cell line C8166 infected with K103N/P225H mutant reverse transcriptase upon incubation with the compound for 3 days; format: functional, Homo sapiens
# In short: (§1)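 C8166 T-lymphocytes infected at MOI 0.001 with HIV-1 carrying wild-type or mutant RT, then grown 3 days with serial compound dilutions in RPMI 1640 + 10% FBS, 10 μg/mL gentamycin, 10 μM β-mercaptoethanol (also the diluent). Supernatant pooled from eight replica wells; extracellular p24 measured by HIV-1 p24 antigen kit.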
# C8166 [4] = assay: Inhibition of HIV replication in T-lymphocyte cell line C8166 infected with Y188L mutant reverse transcriptase upon incubation with the compound for 3 days; format: functional, Homo sapiens; in short: as §1
# [5] = biological target: T1, Human immunodeficiency virus type 1 reverse transcriptase; assay: Effective concentration towards HIV-1 wild type reverse transcriptase activity by 50% measured in cellular assay
# In short: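 C8166 T-lymphocytes infected at MOI 0.001 with wild-type HIV-1, then cultured 3 days with serial compound dilutions in RPMI 1640 containing 10% FBS, gentamycin and 10 μM β-mercaptoethanol. Supernatants pooled from eight replicate wells. Extracellular p24 measured by antigen immunoassay.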
# C8166 [6] = assay: Inhibition of HIV replication in T-lymphocyte cell line C8166 infected with K103N/L100I mutant reverse transcriptase upon incubation with the compound for 3 days; format: functional, Homo sapiens; in short: as §1
# C8166 [7] = assay: Inhibition of HIV replication in T-lymphocyte cell line C8166 infected with V106A mutant reverse transcriptase upon incubation with the compound for 3 days; format: functional, Homo sapiens; in short: as §1
# [8] = biological target: T2, Human immunodeficiency virus type 1 reverse transcriptase; assay: Effective concentration towards HIV-1 K103N/Y181C mutant reverse transcriptase activity by 50% measured in cellular assay; in short: as §1
# C8166 [9] = assay: Inhibition of HIV replication in T-lymphocyte cell line C8166 infected with K103N/V108I mutant reverse transcriptase upon incubation with the compound for 3 days; format: functional, Homo sapiens; in short: as §1
# [10] = Half-life is determined in monkey after intravenous administration at 1 mg/kg; format: ADME, organism-based; parameters: dose 1 mg/kg, route intravenous; conditions: cercopithecidae, in vivo
# In short: (§2)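 Intravenous bolus at 1 mg/kg to overnight-fasted male Sprague-Dawley rats, beagle dogs or rhesus monkeys. Vehicle: N,N-dimethylacetamide/0.9% aqueous NaCl (30:70). Animals restrained during sampling. Plasma extracts analysed by HPLC. Parameters derived by noncompartmental analysis.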
# Cytochrome P450 1A2 = biological target: T3, Cytochrome P450 1A2 (Homo sapiens, UniProt P05177); assay: Inhibitory concentration (1.5 mM) against human CYP450 1A2 dissolved in acetonitrile/methanol
# T3 sequence (P05177 whole entry): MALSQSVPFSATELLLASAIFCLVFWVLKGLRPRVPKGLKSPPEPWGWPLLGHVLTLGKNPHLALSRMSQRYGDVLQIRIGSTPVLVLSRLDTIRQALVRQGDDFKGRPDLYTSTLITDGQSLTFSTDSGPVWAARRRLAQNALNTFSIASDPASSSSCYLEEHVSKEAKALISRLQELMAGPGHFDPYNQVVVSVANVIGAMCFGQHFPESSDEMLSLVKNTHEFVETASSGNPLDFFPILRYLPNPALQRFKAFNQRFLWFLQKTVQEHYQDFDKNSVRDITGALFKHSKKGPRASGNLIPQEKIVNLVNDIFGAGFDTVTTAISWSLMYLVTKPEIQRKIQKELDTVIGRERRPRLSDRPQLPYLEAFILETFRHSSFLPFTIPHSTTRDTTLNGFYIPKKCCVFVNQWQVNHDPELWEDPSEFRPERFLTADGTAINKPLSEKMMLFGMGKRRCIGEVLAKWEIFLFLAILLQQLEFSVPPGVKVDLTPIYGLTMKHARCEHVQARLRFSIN
# [11] = Half-life is determined in rat after intravenous administration at 1 mg/kg; format: ADME, organism-based; parameters: dose 1 mg/kg, route intravenous; conditions: in vivo; in short: as §2
# [12] = Area under curve is determined in dog after oral administration 5 mg/kg; conditions: in vivo
# [13] = Steady state volume of distribution is determined in monkey after intravenous administration at 1 mg/kg; format: ADME, organism-based; parameters: dose 1 mg/kg, route intravenous; conditions: cercopithecidae, in vivo, read-out: Vss; in short: as §2
# [14] = Clearance is determined in rat after intravenous administration at 1 mg/kg; format: ADME, organism-based; parameters: dose 1 mg/kg, route intravenous; conditions: in vivo; in short: as §2
# [15] = Area under curve is determined in monkey after oral administration at 5 mg/kg; conditions: cercopithecidae, in vivo
# [16] = Bioavailability is determined in monkey after oral administration at 5 mg/kg; conditions: cercopithecidae, in vivo
# [17] = Clearance is determined in dog after intravenous administration at 1 mg/kg; format: ADME, organism-based, Canis lupus familiaris; parameters: dose 1 mg/kg, route intravenous; conditions: in vivo; in short: as §2
# [18] = Concentration maximum is determined in rat after oral administration at 5 mg/kg; conditions: in vivo
# [19] = Steady state volume of distribution in rat after intravenous administration 1 mg/kg; format: ADME, organism-based; parameters: dose 1 mg/kg, route intravenous; conditions: in vivo, read-out: Vss; in short: as §2
# Cytochrome P450 3A4 [20] = biological target: T4, Cytochrome P450 3A4 (Homo sapiens, UniProt P08684)
# T4 sequence (P08684 whole entry): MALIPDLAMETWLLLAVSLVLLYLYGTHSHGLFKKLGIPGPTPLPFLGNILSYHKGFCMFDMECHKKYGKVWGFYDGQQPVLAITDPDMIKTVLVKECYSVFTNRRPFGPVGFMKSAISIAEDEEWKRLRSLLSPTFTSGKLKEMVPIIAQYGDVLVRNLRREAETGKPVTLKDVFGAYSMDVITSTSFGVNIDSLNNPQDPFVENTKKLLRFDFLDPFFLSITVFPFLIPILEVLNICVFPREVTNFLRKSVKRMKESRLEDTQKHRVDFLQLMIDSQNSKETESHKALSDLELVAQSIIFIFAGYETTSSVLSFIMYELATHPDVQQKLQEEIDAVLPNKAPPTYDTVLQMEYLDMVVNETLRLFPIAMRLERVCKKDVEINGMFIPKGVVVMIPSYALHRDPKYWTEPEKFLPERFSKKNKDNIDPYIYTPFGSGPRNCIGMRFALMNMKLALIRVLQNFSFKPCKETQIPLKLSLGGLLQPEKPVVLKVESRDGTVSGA
# [21] = Bioavailability is determined in dog after oral administration 5 mg/kg; conditions: in vivo
# in vitro = conditions: male, human, liver microsomes
# Cytochrome P450 2C19 = Cytochrome P450 2C19 (Homo sapiens, UniProt P33261); assay: Inhibitory concentration (1.5 mM) against human CYP450 2C19 dissolved in acetonitrile/methanol
# Sequence of Cytochrome P450 2C19 (P33261 whole entry): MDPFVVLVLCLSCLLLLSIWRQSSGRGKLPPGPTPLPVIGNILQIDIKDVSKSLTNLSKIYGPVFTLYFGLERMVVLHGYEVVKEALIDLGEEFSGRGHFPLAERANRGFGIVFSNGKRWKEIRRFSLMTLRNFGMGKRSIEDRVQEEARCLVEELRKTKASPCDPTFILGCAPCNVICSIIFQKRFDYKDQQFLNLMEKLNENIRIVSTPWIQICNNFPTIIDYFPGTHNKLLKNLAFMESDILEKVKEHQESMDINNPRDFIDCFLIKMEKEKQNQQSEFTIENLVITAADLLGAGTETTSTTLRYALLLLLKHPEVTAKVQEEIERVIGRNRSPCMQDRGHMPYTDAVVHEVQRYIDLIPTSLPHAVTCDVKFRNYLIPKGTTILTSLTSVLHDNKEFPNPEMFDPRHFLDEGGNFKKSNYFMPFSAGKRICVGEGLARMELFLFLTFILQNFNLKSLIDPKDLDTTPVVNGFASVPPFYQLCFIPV
# Cytochrome P450 3A4 [22] = biological target: T4, Cytochrome P450 3A4; assay: Inhibitory concentration (1.5 mM) against human CYP450 3A4 dissolved in acetonitrile/methanol using 7-Benzyloxy-quinoline (BQ) as fluorogenic substrate
# Cytochrome P450 2C9 = Cytochrome P450 2C9 (Homo sapiens, UniProt P11712)
# Sequence of Cytochrome P450 2C9 (P11712 whole entry): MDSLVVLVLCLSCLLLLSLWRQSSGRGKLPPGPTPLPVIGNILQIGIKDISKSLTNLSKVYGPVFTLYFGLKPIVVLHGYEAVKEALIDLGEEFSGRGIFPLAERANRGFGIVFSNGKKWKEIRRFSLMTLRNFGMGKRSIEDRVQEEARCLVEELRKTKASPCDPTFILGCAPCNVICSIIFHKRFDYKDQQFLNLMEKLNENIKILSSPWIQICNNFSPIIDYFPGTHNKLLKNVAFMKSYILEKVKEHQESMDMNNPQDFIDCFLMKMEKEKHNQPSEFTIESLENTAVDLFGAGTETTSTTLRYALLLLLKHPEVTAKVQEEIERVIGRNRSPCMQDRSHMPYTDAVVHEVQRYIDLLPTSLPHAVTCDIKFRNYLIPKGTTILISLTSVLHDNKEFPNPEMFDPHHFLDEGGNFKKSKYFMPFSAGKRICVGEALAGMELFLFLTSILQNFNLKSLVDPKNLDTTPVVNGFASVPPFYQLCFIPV
# [23] = Maximum concentration is determined in monkey after oral administration at 5 mg/kg; conditions: cercopithecidae, in vivo
# Cytochrome P450 2D6 = Cytochrome P450 2D6 (Homo sapiens, UniProt P10635); assay: Inhibitory concentration (1.5 mM) against human CYP450 2D6 dissolved in acetonitrile/methanol
# Sequence of Cytochrome P450 2D6 (P10635 whole entry): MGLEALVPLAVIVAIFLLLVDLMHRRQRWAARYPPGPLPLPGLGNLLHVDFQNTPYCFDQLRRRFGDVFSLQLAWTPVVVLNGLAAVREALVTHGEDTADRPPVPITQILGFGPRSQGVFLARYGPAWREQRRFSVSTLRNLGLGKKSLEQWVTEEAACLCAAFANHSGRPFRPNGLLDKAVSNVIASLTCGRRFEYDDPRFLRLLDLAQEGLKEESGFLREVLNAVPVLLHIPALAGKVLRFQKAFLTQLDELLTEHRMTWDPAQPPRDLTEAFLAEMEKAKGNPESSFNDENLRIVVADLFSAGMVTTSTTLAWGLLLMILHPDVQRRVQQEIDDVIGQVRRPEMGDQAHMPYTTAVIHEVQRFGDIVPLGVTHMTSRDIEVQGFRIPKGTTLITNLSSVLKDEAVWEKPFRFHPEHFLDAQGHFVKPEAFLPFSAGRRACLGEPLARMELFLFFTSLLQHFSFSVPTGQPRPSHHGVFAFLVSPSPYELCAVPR
# [24] = Steady state volume of distribution is determined in dog after intravenous administration 1 mg/kg; format: ADME, organism-based, Canis lupus familiaris; parameters: dose 1 mg/kg, route intravenous; conditions: in vivo, read-out: Vss; in short: as §2
# [25] = Clearance is determined in monkey after intravenous administration 1 mg/kg; format: ADME, organism-based; parameters: dose 1 mg/kg, route intravenous; conditions: cercopithecidae, in vivo; in short: as §2
# Caco-2 = assay: Caco-2 permeability upon incubation at 37 degrees C for 180 minutes; format: functional, Homo sapiens
# In short: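 Cells grown on 12-well Transwell membranes and exposed to test solution for 180 min at 37 °C. Receiving-side (basolateral, A to B) samples analysed by HPLC. Apparent permeability = (ΔQ/Δt)/(A·C0), where ΔQ/Δt is the transport rate, A the monolayer area and C0 the initial donor concentration.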
# [26] = Half-life is determined in dog after intravenous administration 1 mg/kg; format: ADME, organism-based, Canis lupus familiaris; parameters: dose 1 mg/kg, route intravenous; conditions: in vivo; in short: as §2
# [27] = Bioavailability is determined in rat after oral administration at 5 mg/kg; conditions: in vivo
# [28] = Area under curve is determined in rat after oral administration at 5 mg/kg; conditions: in vivo
# [29] = Concentration maximum is determined in dog after oral administration 5 mg/kg; conditions: in vivo
smiles,measurement,setting,value
CCN1c2ncc(CCOc3ccc4cc(C(=O)O)ccc4c3)cc2C(=O)N(C)c2cccnc21,IC50,[1],14 nM
same,IC50,[2],1100 nM
CCN1c2ncc(CCOc3cccc4c(C(=O)O)cccc34)cc2C(=O)N(C)c2cccnc21,IC50,[1],60 nM
same,IC50,[2],550 nM
CCN1c2ncc(CCOc3ccc(C(=O)O)c4ccccc34)cc2C(=O)N(C)c2cccnc21,IC50,[1],27 nM
same,IC50,[2],194 nM
CCN1c2ncc(CCOc3ccc(C(=O)O)cc3C)cc2C(=O)N(C)c2ccc(F)nc21,Antiviral activity,C8166 [3],2 nM
same,Antiviral activity,C8166 [4],27 nM
same,EC50,[5],1.5 nM
same,Antiviral activity,C8166 [6],3 nM
same,Antiviral activity,C8166 [7],27 nM
same,EC50,[8],14 nM
same,IC50,[1],15 nM
same,Antiviral activity,C8166 [9],4 nM
same,IC50,[2],150 nM
CCc1cc(C(=O)O)ccc1OCCc1cnc2c(c1)C(=O)N(C)c1cccnc1N2CC,EC50,[5],2.2 nM
same,EC50,[8],24 nM
same,IC50,[1],19 nM
same,IC50,[2],430 nM
CCN1c2ncc(CCOc3ccc(C(=O)O)cc3C)cc2C(=O)N(C)c2cccnc21,Antiviral activity,C8166 [3],5 nM
same,half-life,[10],1.3 h
same,IC50,Cytochrome P450 1A2,> 30000 nM
same,half-life,[11],11 h
same,AUC,[12],20 uMh
same,Vd,[13],1 L/kg
same,clearance,[14],7.1 mL/min/kg
same,AUC,[15],3.4 uMh
same,bioavailability,[16],43%
same,Antiviral activity,C8166 [4],172 nM
same,EC50,[5],1.6 nM
same,clearance,[17],10 mL/min/kg
same,Antiviral activity,C8166 [6],4 nM
same,Cmax,[18],6.5 µM
same,Vd,[19],4.6 L/kg
same,IC50,Cytochrome P450 3A4 [20],24000 nM
same,bioavailability,[21],115%
same,half-life at 10 µM,in vitro,2.23 h
same,IC50,Cytochrome P450 2C19,2000 nM
same,IC50,Cytochrome P450 3A4 [22],> 30000 nM
same,Antiviral activity,C8166 [7],36 nM
same,IC50,Cytochrome P450 2C9,10000 nM
same,Cmax,[23],1.5 µM
same,IC50,Cytochrome P450 2D6,> 30000 nM
same,EC50,[8],15 nM
same,Vd,[24],2.5 L/kg
same,IC50,[1],17 nM
same,clearance,[25],24 mL/min/kg
same,Antiviral activity,C8166 [9],5 nM
same,Caco-2 A-B,Caco-2,2.75e-05 cm/s
same,half-life,[26],5.9 h
same,IC50,[2],221 nM
same,bioavailability,[27],46%
same,AUC,[28],12 uMh
same,Cmax,[29],16 µM
CCN1c2ncc(CCOc3ccc(CCC(=O)O)cc3C)cc2C(=O)N(C)c2cccnc21,EC50,[5],5.5 nM
same,half-life at 10 µM,in vitro,3.43 h
same,EC50,[8],101 nM
same,IC50,[1],22 nM
same,Caco-2 A-B,Caco-2,4.69e-05 cm/s
same,IC50,[2],200 nM
